Measurements reported in paper PMC3966493 (Chemistry & biology, 2013).
One block for each molecule: values may come before it. Ends that are not written are not given here. * marks the point of attachment. FITC = O=C1OC2(c3ccc(O)cc3Oc3cc(O)ccc32)c2ccc(NC(=S)*)cc21

Key:
[1] = target: T1, EphA4 LBD (Homo sapiens, UniProt P54764); test: Protein NMR 2D [15N,1H]-HSQC chemical shift perturbation / titration; type: binding; settings: for binding of individual side-chain fragments by 2D HSQC: perturbations observable only at higher ligand concentrations (3 mM)
T1 sequence (P54764 29-209): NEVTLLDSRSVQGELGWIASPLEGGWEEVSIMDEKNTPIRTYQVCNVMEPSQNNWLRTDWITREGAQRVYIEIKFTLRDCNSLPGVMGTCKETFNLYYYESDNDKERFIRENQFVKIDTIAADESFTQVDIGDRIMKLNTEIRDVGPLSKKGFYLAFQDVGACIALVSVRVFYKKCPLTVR
How it was run: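 15N-labelled EphA4 LBD (M9 medium with (15NH4)2SO4) at 50 µM was used. 2D [15N,1H]-HSQC spectra (32 scans, 2,048 × 128 complex points, 300 K) were recorded with and without test compound. Shifts were computed as Δδ = √[(Δ1H)² + (0.17·Δ15N)²]. For Kd, compound was titrated stepwise and Δδ was fitted to a quadratic binding equation.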

[2] = target: T1, EphA4 LBD; test: Fluorescence polarization assay; type: binding; settings: 5 µM FITC-KYL, 2 µM EphA4 LBD
How it was run: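 Human EphA4 LBD (residues 29–209), His-tag purified from E. coli Rosetta-gami (DE3), at 2 µM final, was preincubated 10 min at room temperature with varying test compound in PBS pH 7.2. N-terminally FITC-labelled KYL peptide (5 µM final) was added. After 30 min at room temperature, polarization (mP) was read at ex/em 480/535 nm. Unlabelled KYL served as positive control, DMSO as negative.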

[3] = target: human EphA4 ligand-binding domain (residues 29-209) (human, UniProt P54764 29-209); test: fluorescence polarisation
Chain of human EphA4 ligand-binding domain (residues 29-209) (P54764 29-209): as above

Molecule: Cc1c[nH]c2ccccc12 [3-methylindole]
- binding of individual side-chain fragments by 2D HSQC [1]: weak binding affinities

Molecule: Cc1ccc(Cl)cc1 [4-chlorotoluene]
- binding of individual side-chain fragments by 2D HSQC [1]: weak binding affinities

Other lines, results leading:

- binding by 2D [15N,1H]-HSQC chemical shift perturbation ([1]; 50 µM EphA4 LBD, 100 µM compound): inactive
- IC50 by FPA [2]: inactive
Molecule: KYLP

- binding result [3]: binds
Molecule: {FITC}-KYLPYWPVLSSL [FITC-labeled KYL peptide]
